In the library only some 3.4% were active in any assay of this set; here they are far more common.
MLL AF4-AF9 inh: inhibitors of AF4 peptide binding to AF9, primary screen, biochemical, AlphaScreen, biotin-AF4 peptide, FLAG-AF9, single point; Protein AF-9 (Homo sapiens), P42568; 0.47% of 350,000 active; inhibition, % at 10 µM;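 active = every replicate reaching a set inhibition limit, whatever the replicate mean, cut at about 25% in these data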;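 note: 0% = plate neutral control median and 100% = total signal loss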
Target sequence (P42568 whole entry, looked up): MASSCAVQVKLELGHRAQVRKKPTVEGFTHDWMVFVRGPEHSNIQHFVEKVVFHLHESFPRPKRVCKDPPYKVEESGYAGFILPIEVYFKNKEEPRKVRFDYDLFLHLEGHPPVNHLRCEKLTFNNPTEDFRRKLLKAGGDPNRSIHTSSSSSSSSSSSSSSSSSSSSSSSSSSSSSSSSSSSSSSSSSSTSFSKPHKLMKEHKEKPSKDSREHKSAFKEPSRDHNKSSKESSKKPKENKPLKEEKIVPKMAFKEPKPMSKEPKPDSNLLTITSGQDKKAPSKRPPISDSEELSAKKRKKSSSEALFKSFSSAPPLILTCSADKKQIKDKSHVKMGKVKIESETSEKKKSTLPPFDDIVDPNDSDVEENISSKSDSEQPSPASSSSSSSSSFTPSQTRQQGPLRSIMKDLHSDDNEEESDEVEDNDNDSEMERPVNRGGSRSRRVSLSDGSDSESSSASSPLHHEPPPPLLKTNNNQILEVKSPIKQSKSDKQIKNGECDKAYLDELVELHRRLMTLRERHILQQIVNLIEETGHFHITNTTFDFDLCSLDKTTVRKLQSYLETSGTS
Ecoli rRNA inh: reduced GFP signal of wild-type E. coli, primary screen, bacterial rRNA inhibitor project, GFP/RFP fluorescence, OD600, single point. E. coli WT GFP vs humanized-ribosome RFP mutants, 24 h; stronger effect = lower value; DMSO median 0, no signal -100. AID 720706, 2013. GFP signal change (wild-type ribosome), % (no concentration beside the values). 1.6% of 350,000 active;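 active = significant combined selectivity score with lowered wild-type GFP, culture density cut under 30%, mutant RFP and density less affected; inactive = any of these conditions unmet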
E-selectin induc: E-selectin induction in HUVECs, primary screen, imaging, HUVEC, immunofluorescence imaging, single point; P16581; 0.37% of 260,000 active; normalized: neutral wells 0, TNF-alpha wells 100; AID 686992, 2013; activation, % at 7.58 µM;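 active = mean E-selectin-positive cell signal at least 10% of the positive control, reached in at least 60% of replicates, without over 20% cell loss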
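Test system – human umbilical vein endothelial cells (HUVEC), E-selectin induction · Input – 3,000 HUVEC seeded per well · Buffer or medium – EGM-2, gelatin · Compound dosing – single-point compound dose · Detection – immunofluorescence imaging · Measure – percent E-selectin-positive cells · Controls – TNF-alpha high, DMSO low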
S100A4 inh HTS: inhibitors of S100A4-myosin IIA peptide binding, primary screen, biochemical, fluorescence polarization, TAMRA-MyoIIA peptide. 0.14% of 360,000 active. inhibition, % at 10.7 µM;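 active = mean inhibition of at least 70% across replicates, with every replicate also reaching that level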
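Material: S100A4 monomer protein / Buffer or medium: 50 mM HEPES pH 7.2, 10 mM CaCl2, 100 mM KCl / Times: 5 min incubation before reading / Benchmarks: neutral control DMSO, positive control TFP / Reagent: labelled myosin peptide probe, 5 nM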
ERAP1 HTS inh: human ERAP1 aminopeptidase inhibitors, primary screen, biochemical, single point, plate reader; Endoplasmic reticulum aminopeptidase 1 (Homo sapiens), Q9NZ08; recombinant ERAP1, Leu-AMC fluorescence, 60 min; inhibition, % at 10.7 µM; 0.15% of 340,000 active; AID 652197, 2013;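 active = mean replicate inhibition of at least 30%, or all replicates individually reaching that 30% level; inactive = mean below 30% and not every replicate reaching it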;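 note: 0% = neutral control wells and 100% = L-leucinethiol positive control wells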
SIRT5 inh: SIRT5 desuccinylase inhibitors, primary screen, biochemical, fluorescence imaging, single point, set 5 | inhibition, % at 15 µM | 1.1% of 330,000 active | Purified SirT5, succinyl-peptide AMC, trypsin-coupled fluorescence | NAD-dependent protein deacylase sirtuin-5, mitochondrial (Homo sapiens), Q9NXA8 | AID 652115, 2013; in the data active = inhibition above about 15%
* hit, by the source's call; nt = no result shown.

SMILES	MLL AF4-AF9 inh	Ecoli rRNA inh	E-selectin induc	S100A4 inh HTS	ERAP1 HTS inh	SIRT5 inh
CCOc1ccccc1NC(=O)N1CCC(NC(=O)C2CCCCC2)CC1	0	-3	35*	-26	-4	-3
Cc1ccc(S(=O)(=O)N2C/C=C\CN(S(=O)(=O)c3ccccc3Br)CC2)cc1	-1	-16	0	0	nt	0
C[C@@H]1CCCCO[C@@H](CN(C)C(=O)c2ccncc2)[C@@H](C)CN([C@H](C)CO)C(=O)c2cc(NS(=O)(=O)c3ccc(Cl)cc3)ccc2O1	-1	0	0	4	-5	-1
N#CCC(=O)Nc1ncc(Cc2ccccc2Cl)s1	-35	-19	6	-21	-4	15*
COc1cccc(C#Cc2ccc([C@H]3[C@@H](CO)N4C(=O)CN(C(=O)Cc5ccccc5)C[C@H]34)cc2)c1	nt	-33	0	7	nt	1
CCn1nc(C)c(/C=C/C(=O)Nc2ccc(C)cc2C)c1C	3	-18	nt	-10	1	37*
O=C(c1cnccn1)N1CC[C@@H]2[C@H](CO)Nc3ccc(-c4ccccc4)cc3[C@@H]21	-1	-6	1	9	-1	1
COc1ccc(NC(=O)N(C)C[C@@H]2OCCCC[C@H](C)Oc3ccc(NC(=O)Nc4ccc(F)cc4)cc3C(=O)N([C@H](C)CO)C[C@@H]2C)cc1	-3	-3	0	1	-1	9
C[C@@H]1CCCCO[C@H](CN(C)C(=O)Nc2cccc3ccccc23)[C@@H](C)CN([C@H](C)CO)C(=O)c2cc(NC(=O)Nc3cccc4ccccc34)ccc2O1	-2	3	0	-16	-2	3
Cc1ccc(S(=O)(=O)N(C)C[C@H]2Oc3c(NC(=O)Nc4ccc5c(c4)OCO5)cccc3C(=O)N([C@@H](C)CO)C[C@H]2C)cc1	-5	-9	0	1	-5	15*
O=C(c1cccs1)c1sccc1Cc1ccccc1	0	-16*	nt	28	2	nt
CCN(CC)S(=O)(=O)c1ccc(N2CCCC2)c(NC(=O)Cc2ccc(OC)cc2)c1	6	-34*	4	3	-5	1
C[C@H]1CN([C@@H](C)CO)S(=O)(=O)c2ccc(/C=C/c3ccccc3)cc2O[C@H]1CN(C)Cc1ccccc1	10	nt	nt	-5	1	22*
CCOC(=O)C1=C(c2ccccc2)N=c2sc(=Cc3cc(OC)c(OC)c(OC)c3)c(=O)n2C1c1cccs1 (centres undefined)	3	2	3	-8	nt	16*
COc1ccc(NC(=O)Nc2cccc3c2O[C@@H](CN(C)S(=O)(=O)c2ccc(OC)cc2)[C@H](C)CN([C@@H](C)CO)C3=O)cc1	1	-4	0	-15	1	1
CC(=O)N1[C@H](C(=O)NCCCN(C)C)[C@@H](CO)[C@@H]2Cn3c(ccc(-c4cccc(F)c4)c3=O)[C@@H]21	-1	1	-1	101*	8	-12
Nc1n[nH]c(C2CC2)c1N=Nc1ccc(Cl)c(Cl)c1	-16	-52*	1	-3	1	-2
COc1cc(N=Nc2ccc3ccccc3c2)ccc1O	29*	-53	0	-3	0	-3
C[C@@H]1CN([C@@H](C)CO)S(=O)(=O)c2ccc(C#Cc3ccccn3)cc2O[C@@H]1CN(C)Cc1cccc(F)c1	0	-6	0	-5	2	20*
COc1ccc(NC(=O)Nc2ccc3c(c2)CC(=O)N([C@H](C)CO)C[C@H](C)[C@@H](CN(C)S(=O)(=O)c2ccccc2)O3)cc1	2	0	0	1	4	1
C[C@H](CO)N1C[C@H](C)[C@H](CN(C)Cc2ccc(Cl)c(Cl)c2)Oc2ccc(NC(=O)CCCCCC(=O)Nc3ccccc3N)cc2CC1=O	0	-6	12	12	-3	3
C[C@H](CO)N1C[C@H](C)[C@@H](CN(C)S(=O)(=O)c2ccccc2)Oc2cc(-c3cccc(F)c3)ccc2S1(=O)=O	1	-1	0	9	-1	7
Cc1ccc(-c2cc(C(=O)O)c3ccccc3n2)s1	-1	-4	0	0	-6	-47
C/C(=N\NC(=O)c1cc(-c2ccc(Cl)s2)[nH]n1)c1ccncc1	43*	-21*	16	1	-2	-3
CN1CCN(C(=O)C[C@@H]2CC[C@@H]3[C@H](COC[C@H](O)CN3C(=O)c3ccccc3F)O2)CC1	-7	-1	0	15	-3	3
SMILES	MLL AF4-AF9 inh	Ecoli rRNA inh	E-selectin induc	S100A4 inh HTS	ERAP1 HTS inh	SIRT5 inh
Cc1cc(C(=O)N/N=C/c2cccs2)n[nH]1	-2	9	nt	0	12	-4
COc1cc(CCc2ccccc2)c(C(=O)O)c(O)c1C/C=C(/C)CCC=C(C)C	5	-4	0	-1	nt	32*
COc1ccc(C(=O)Nc2cnc(NC(=O)c3cccs3)cc2C)cc1	2	-7	33*	-2	-5	-2
CO[C@@H]1CN(C)C(=O)c2ccc(NC(=O)NC(C)C)cc2OC[C@H](C)N(CC2CC2)C[C@@H]1C	-9	-3	0	-1	1	3
O=C(C[C@H]1C[C@H]2c3cc(NC(=O)NC4CCCCC4)ccc3O[C@H]2[C@H](CO)O1)NCc1ccccc1	0	5	2	6	-3	4
CC(=O)c1ccc(OCc2cc(C(=O)N3CCC(c4ccncc4)CC3)no2)cc1	3	-4	nt	2	0	1
CCCC#Cc1cnc2c(c1)C(=O)N([C@H](C)CO)C[C@H](C)[C@@H](CN(C)CCC)O2	4	2	1	4	0	2
CCOC(=O)c1ccc(NC(=S)NCCc2ccc(OC)c(OC)c2)cc1	nt	-28*	3	-3	2	-1
CC(=O)N(Cc1cccc(F)c1)C[C@H]1[C@@H](c2ccccc2)[C@@H](CO)N1C(C)=O	-2	-2	0	-5	2	28*
O=c1[nH]c2ccccc2c(O)c1SCCO	-1	-2	nt	1	-2	18*
C[C@H]1CCCCO[C@H](CN(C)C(=O)Cc2ccccc2)[C@@H](C)CN([C@@H](C)CO)C(=O)c2cc(NS(=O)(=O)c3ccc(Cl)cc3)ccc2O1	-3	0	0	-3	3	3
CN1C(=O)c2cc(NC(=O)C3CCOCC3)ccc2OC[C@H]2O[C@@H](CC(=O)NC3CCCC3)CC[C@H]21	-1	0	0	4	1	-1
CO[C@@H]1CN(C)C(=O)c2ccc(NC(=O)c3cc(C)on3)cc2OC[C@H](C)N(C(=O)C2CC2)C[C@H]1C	-2	-2	0	-2	0	-1
